Experimental data taken from paper PMC10674630 (Diabetes, Metabolic Syndrome and Obesity, 2023).
In brackets after ≈: the same amount, converted by molar mass. Entries after “also recorded” stand apart in the source; their conditions may differ. Like-named read-outs stand apart in the source and are kept apart here. *1 amine or outer side, *2 acyl side, *3 side chain or, on linkers, in order; H or OH if unused. Where a SMILES comes first, the peptide text is derived from it. Bridges are numbered along the chain shown (N, C = ends). [ ]: non-standard residue; d: D form. X1 = CC(C)CCCCCCCCC[C@H](CC(=O)[*:1])O[*:2]

Assays:
ATCC 25923 [1] = experiment: Microbroth dilution MIC, ATCC 25923; type: cell-based, S. aureus; details: triplicate
Procedure, shortened: (§1)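 Surfactin was dissolved in sterile distilled water and tested by broth microdilution in MH broth. Strains were a reference strain and MALDI-TOF-identified clinical isolates from diabetic foot ulcers. MIC was the lowest concentration without visible growth. For MBC, 10 µL from clear wells was plated on MH agar for 24 h at 37 °C, and MBC was the lowest concentration giving no colonies. Tests were run in triplicate.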

SA 095 = experiment: Microbroth dilution MIC, SA 095; type: cell-based, S. aureus; details: SA 095 (non-MDR), triplicate
Procedure, shortened: as §1

SA 366 = experiment: Microbroth dilution MIC, SA 366; type: cell-based, S. aureus; details: SA 366 (MDR), triplicate
Procedure, shortened: as §1

SA 326 = experiment: Microbroth dilution MIC, SA 326; type: cell-based, S. aureus; details: SA 326 (MRSA), triplicate
Procedure, shortened: as §1

SA 452 [2] = experiment: Microbroth dilution MIC, SA 452; type: cell-based, S. aureus; details: SA 452 (MRSA), triplicate
Procedure, shortened: as §1

[3] = test system: standard and clinical strains of Staphylococcus aureus; experiment: MIC and MBC by microbroth dilution, all selected strains; type: cell-based
Procedure, shortened: as §1

ATCC 25923 [4] = experiment: Bacterial growth curves, ATCC 25923; type: cell-based, S. aureus
Procedure, shortened: (§2)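 Cultures of ATCC 25923 and a clinical MRSA strain were diluted to 1×10^6 CFU/mL in MH broth with surfactin at 0, 1/2×MIC, MIC or 2×MIC, with an MH broth-only negative control. Tubes were shaken at 200 rpm and 35 °C for 24 h. OD600 was read at 0, 4, 8, 12 and 24 h. Runs were done in triplicate.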

SA 452 [5] = experiment: Bacterial growth curves, SA 452; type: cell-based, S. aureus; details: for Growth inhibition: 24-h exposure, 0, 1/2×MIC, MIC, 2×MIC
Procedure, shortened: as §2

[6] = test system: ATCC 25923 biofilm formation; experiment: Biofilm inhibition assay; type: cell-based, S. aureus
Procedure, shortened: (§3)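 Overnight cultures were diluted in TSB containing serial surfactin dilutions (1/64×MIC to 2×MIC) to 1×10^6 CFU/mL and grown in triplicate wells for 24 h at 37 °C. Wells were washed three times with PBS and stained with 0.5% crystal violet for 20 min. After air-drying, stain was solubilised in 95% ethanol for 20 min at room temperature and OD570 was read.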

SA 452 biofilm formation = experiment: Biofilm inhibition assay; type: cell-based, S. aureus
Procedure, shortened: as §3

ATCC 25923 [7] = experiment: Transmission electron microscopy; type: cell-based, S. aureus; details: 5×MIC, 1 h, control 0.05% DMSO
human red blood cells = experiment: Human red blood cells hemolysis assay; type: cell-based; details: 1 h, 37 °C
Procedure, shortened: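 Whole blood from healthy human volunteers was spun at 1000×g for 5 min, and the RBCs were washed three times in PBS and resuspended in PBS. RBC suspension was mixed 1:1 with serial surfactin dilutions and incubated 1 h at 37 °C, then supernatant A570 was read. Hemolysis % was scaled between 0.1% DMSO (negative) and 0.1% Triton X-100 (positive).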

penicillinase = experiment: Penicillinase inhibition assay; type: biochemical
Procedure, shortened: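 Penicillin K (10,000 U/mL) added at 2:1 to mixture, 1 h at 37 °C. Then 0.01 mol/L iodine for 15 min, back-titrated with 0.01 mol/L Na2S2O3 to colourless, starch indicator near endpoint. Thiosulfate consumed is inversely related to enzyme activity.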

Gram-negative bacteria = experiment: Efficacy against Gram-negative bacteria; type: cell-based; details: data not shown
[8] = test system: S. aureus biofilm formation; experiment: Biofilm inhibition assay; type: cell-based
Procedure, shortened: as §3

[9] = test system: S. aureus (ATCC 25923 and MRSA SA 452); experiment: Mutant prevention / resistance selection, both strains; type: cell-based; details: S. aureus
Procedure, shortened: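 Strains were grown 24 h in MH broth, centrifuged at 4000×g for 10 min and resuspended to 1×1010 CFU/mL. […] MPC was the lowest concentration preventing colonies. MPC/MIC ratio defined the mutant selection window.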

ATCC 25923 [10] = test system: ATCC 25923
SA 452 [11] = test system: SA 452
S. aureus biofilm = details: ref 28 (Liu et al), cited from earlier work
icaA = details: cited from earlier work
icaD = details: cited from earlier work
sortaseA = details: S. aureus; cited from earlier work
fnbA = details: S. aureus; cited from earlier work
fnbB = details: S. aureus; cited from earlier work
[12] = 1.5 mg/mL, ref 39 (Englerová et al)

## CC(C)CCCCCCCCC[C@@H]1CC(=O)N[C@@H](CCC(=O)O)C(=O)N[C@@H](CC(C)C)C(=O)N[C@H](CC(C)C)C(=O)N[C@@H](C(C)C)C(=O)N[C@@H](CC(=O)O)C(=O)N[C@H](CC(C)C)C(=O)N[C@@H](CC(C)C)C(=O)O1 [Surfactin, surfactin] (EL[dL]VD[dL]L; linker N-C via X1 (inferred))
ATCC 25923 [1]
  MIC: 512 µg/mL (≈ 494 µM)
SA 095
  MIC: 512 µg/mL (≈ 494 µM)
SA 366
  MIC: 512 µg/mL (≈ 494 µM)
SA 326
  MIC: 1024 µg/mL (≈ 988 µM)
SA 452 [2]
  MIC: 512 µg/mL (≈ 494 µM)
[3]; S. aureus from DFUs (non-MDR, MDR, MRSA) and ATCC 25923
  Antibacterial activity (in words): antibacterial and bactericidal activity against S. aureus strains; also recorded: effectively inhibited the growth of S. aureus
[3]; non-MDR, MDR, MRSA, ATCC 25923
  Difference in MICs between strains with different resistance patterns: no significant difference in MICs
ATCC 25923 [4]; 24-h exposure, 0, 1/2×MIC, MIC, 2×MIC, OD600
  Growth inhibition: inhibited the growth of ATCC 25923 and SA 452 in a dose-dependent manner
ATCC 25923 [4]; MIC and 2×MIC
  Growth inhibition at MIC and 2×MIC: almost completely inhibited
ATCC 25923 [4]; from 4 h, 1/2×MIC
  Growth reduction at half the MIC: significantly reduced from 4 h
SA 452 [5]; OD600
  Growth inhibition: inhibited the growth of ATCC 25923 and SA 452 in a dose-dependent manner
SA 452 [5]; OD600, listed as surfactin
  Growth inhibition: inhibited the growth of both ATCC 25923 and SA 452 in a dose-dependent manner
SA 452 [5]; MIC and 2×MIC
  Growth inhibition at MIC and 2×MIC: almost completely inhibited
SA 452 [5]; from 4 h, 1/2×MIC
  Growth reduction at half the MIC: significantly reduced from 4 h
[6]; 1/64×MIC to 2×MIC
  Biofilm inhibition, dose dependence: dose-dependent inhibitory effect
[6]; 2×MIC, crystal violet, 24 h, 37°C
  Inhibition of biofilm formation: 80%
[6]; crystal violet, OD570, 24 h, 37°C, TSB
  Concentration from which biofilm inhibition starts: 1/16
SA 452 biofilm formation; MRSA, 2×MIC
  MRSA biofilm inhibition at 2×MIC (in words): almost completely inhibited
SA 452 biofilm formation; SA 452, 1/64×MIC to 2×MIC
  Biofilm inhibition, dose dependence: dose-dependent inhibitory effect
SA 452 biofilm formation; SA 452, 2×MIC, crystal violet, 24 h, 37°C
  Inhibition of biofilm formation: more than 95%
SA 452 biofilm formation; SA 452, crystal violet, OD570, 24 h, 37°C, TSB
  Concentration from which biofilm inhibition starts: 1/16
ATCC 25923 [7]
  Cell structure by TEM: damaged structure, leading to cell lysis and death; also recorded: irregular and collapsed surfaces, content leakage, and cell death
Human red blood cells; 16×MIC, human RBC
  Hemolysis at 16×MIC: > 5%
Human red blood cells; all concentrations less than 16×MIC, human RBC
  Hemolysis below 16×MIC: no hemolysis was observed
Human red blood cells; human RBC in PBS, A570, Triton X-100 positive control
  Concentration at which hemolytic activity (hemolysis > 5%) occurred: 16 ×MIC
Human red blood cells; human RBC
  Cytotoxicity to RBCs (in words): limited toxicity on human red blood cells; also recorded: extremely low cytotoxicity to RBCs; also recorded: very low cytotoxicity to erythrocytes
penicillinase; […], 10,000 U/mL penicillinase, 18 h, 35 °C, penicillinase-only control 0.5 mL
  Volume of Na2S2O3 consumed (penicillinase inhibition): 2.25 mL
penicillinase; iodometry
  Penicillinase inhibition (in words): directly inhibited penicillinase activity, but not as much as the clavulanate potassium; also recorded: significantly reduced penicillinase activity
Gram-negative bacteria
  Efficacy against Gram-negative bacteria relative to Gram-positive: less than that of Gram-positive bacteria
[8]; 1/16×MIC
  Biofilm inhibition at 1/16×MIC (in words): significantly inhibited
[8]; S. aureus
  Biofilm inhibition (in words): significantly prevented the S. aureus biofilm formation; also recorded: dose-dependent inhibitory effect on S. aureus biofilm formation; also recorded: significantly reducing biofilm production
[9]
  In vitro resistance development: In vitro resistance was not readily produced
ATCC 25923 [10]; surfactin with ampicillin
  FICI: 0.5
ATCC 25923 [10]; surfactin with ciprofloxacin
  Fold Change: 2
ATCC 25923 [10]; surfactin with erythromycin
  Fold Change: 8
ATCC 25923 [10]; surfactin with oxacillin
  FICI: 0.25
  Fold Change: 8
ATCC 25923 [10]; surfactin with tetracycline
  FICI: 0.188
  Fold Change: 8
SA 452 [11]; surfactin with ampicillin
  FICI: 0.133
  Fold Change: 8
SA 452 [11]; surfactin with ciprofloxacin
  FICI: 2
SA 452 [11]; surfactin with erythromycin
  FICI: 2
SA 452 [11]; surfactin with gentamicin
  FICI: 0.25
  Fold Change: 8
SA 452 [11]; surfactin with oxacillin
  FICI: 0.156
  Fold Change: 8
SA 452 [11]; surfactin with tetracycline
  FICI: 0.133
  Fold Change: 8
S. aureus biofilm; 0.2% surfactin, 4 h
  Biofilm removal rate: 80%
S. aureus biofilm; one-quarter MIC, S. aureus
  Reduction of biofilm production: 60%
icaA; [12]
  Downregulation of icaA expression: 2.82 fold
icaA; 2×MIC, ref 28 (Liu et al)
  Expression of icaA (in words): significantly reduced the expression
icaD; [12]
  Downregulation of icaD expression: 1.85 fold
icaD; 2×MIC, ref 28 (Liu et al)
  Expression of icaD (in words): significantly reduced the expression
sortaseA
  Expression of sortaseA (in words): inhibit the expression
fnbA
  Expression of fnbA (in words): inhibit the expression
fnbB
  Expression of fnbB (in words): inhibit the expression
